# Results: ChEMBL document CHEMBL4376902, “CN128: A New Orally Active Hydroxypyridinone Iron Chelator” (J Med Chem, 2020)
# What was measured:
# [1] = Ratio of drug level in stomach to plasma in rat at 150 umol/kg, po measured within 10 mins by LC-MS/MS analysis; type: ADME, organism-based; details: stomach and plasma
# Summary of the method: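 SD rats (half male, half female, n = 6 per group) given a single oral 150 μmol/kg dose. Killed at 10 min, 30 min, 2 h or 6 h; tissues washed in saline, weighed and homogenised in acetonitrile/water 1:9 (125 mg/mL). Tissue levels compared with plasma.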
# [2] = Drug level in rat adrenal gland at 150 umol/kg, po measured measured up to 6 hrs by LC-MS/MS analysis; type: ADME, organism-based; details: in vivo
# Summary of the method: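 Single oral dose of 150 μmol/kg to SD rats, half male and half female, n=6 per group. Rats decapitated at 10 min, 30 min, 2 h and 6 h. Tissues dissected, saline-washed, weighed and homogenised in acetonitrile/water 1:9 (125 mg/mL). Drug level measured against plasma; mean ± SE.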
compound,measurement,setting,value
Cc1c(O)c(O)cc[n+]1[C@@H](CO)Cc1ccccc1.[Cl-],Kp at 10 min,[1],3.3 to 8.8
same,Drug uptake,[2],Not Active
